Experimental data as given in ChEMBL document CHEMBL4406893 (Bioorg Med Chem Lett, 2019).
Values after ≈ are worked out from the molar mass of the structure shown.

Assays:
[1] = test system: Human immunodeficiency virus 2; assay: Antiviral activity against HIV-2 ROD infected in human MT4 cells; conditions: Human immunodeficiency virus 2, ISOLATE ROD
[2] = test system: Human immunodeficiency virus 1; assay: Antiviral activity against HIV-1 […] infected in thymidine kinase deficient human C8166 cells; assay type: functional, organism-based, 3B
[3] = test system: Human immunodeficiency virus 1; assay: Antiviral activity against wild type HIV-1 3B infected in human MT4 cells; assay type: functional, organism-based; conditions: Human immunodeficiency virus 1, 3B
Method in brief: (§1)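 MT4 cells infected with HIV-1 (III_B) or HIV-2 (ROD), run in parallel with stavudine as positive control; antiviral IC50 and cytotoxic CC50 determined, selectivity index derived.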

[4] = Selectivity index, ratio of CC50 for human MT4 cells to IC50 for antiviral activity against HIV-1 IIIB infected in MT4 cells; assay type: toxicity, cell-based; conditions: read-out: Ratio CC50/IC50
Method in brief: (§2)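 MT4 cells infected with HIV-1 IIIB or HIV-2 ROD and tested in parallel with stavudine (d4T) as positive control. Antiviral IC50 and cytotoxic CC50 were both determined in MT4 cells. Selectivity index is CC50/IC50.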

[5] = Selectivity index, ratio of CC50 for human MT4 cells to IC50 for antiviral activity against HIV-2 ROD infected in human MT4 cells; assay type: toxicity, cell-based; conditions: read-out: Ratio CC50/IC50
Method in brief: as §2

[6] = Cytotoxicity against human MT4 cells; assay type: cell-based
Method in brief: as §1

physchem = conditions: phosphate buffered saline, pH 7.4
[7] = test system: Human immunodeficiency virus 1; assay: Antiviral activity against wild type HIV-1 3B infected in wild type human C8166 cells; assay type: functional, organism-based; conditions: Human immunodeficiency virus 1, 3B
[8] = test system: Human immunodeficiency virus 1; assay: Potency index, ratio of stavudine IC50 to test compound IC50 for antiviral activity against HIV-1 3B infected in human MT4 cells; assay type: functional
Method in brief: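 MT4 cells infected with HIV-1 (IIIB) or HIV-2 (ROD). Test compounds were assayed alongside stavudine as the positive control, and antiviral IC50 was determined for each. Cytotoxicity (CC50) and selectivity index were determined in the same screen.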

[9] = Prodrug activation in acetone-d6 and Trizma buffer assessed as carboxypeptidase Y (unknown origin)-mediated (S)-2-((((2S,5R)-5-(5-methyl-2,4-dioxo-3,4-dihydropyrimidin-1(2H)-yl)-2,5-dihydrofuran-2-yl)methoxy)oxidophosphorylamino)propanoate metabolite formation at 5 mg incubated for 7 mins to 2 hrs by 31P NMR analysis; assay type: ADME, Homo sapiens
Method in brief: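 Compound dissolved in acetone-d6 with Trizma buffer (pH 7.6), treated with carboxypeptidase Y; ³¹P NMR spectra recorded over time, blank spectrum at 25 °C, conversion of parent diastereoisomer peaks to the intermediate monitored by chemical shift changes.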

[10] = test system: Human immunodeficiency virus 2; assay: Potency index, ratio of stavudine IC50 to test compound IC50 for antiviral activity against HIV-2 ROD infected in human MT4 cells
[11] = test system: Human immunodeficiency virus 1; assay: Potency index, ratio of stavudine IC50 to test compound IC50 for antiviral activity against wild type HIV-1 3B infected in wild type human C8166 cells; assay type: functional
[12] = Prodrug activation in acetone-d6 and Trizma buffer assessed as carboxypeptidase Y (unknown origin)-mediated 3-(pentafluoro-lambda6-sulfanyl)phenol metabolite formation at 5 mg incubated for 1.25 hrs by 19F NMR analysis; assay type: ADME, Homo sapiens
[13] = Human immunodeficiency virus 1, 3B, C8166, read-out: IC50

Compound	IC50 [1] [nM]	IC50 [2]	IC50 [3] [nM]	solubility kinetic at 2 h (physchem) [µM]	IC50 [7] [nM]	Drug metabolism [9]	Drug metabolism [12]	selectivity ratio [4]	selectivity ratio [5]	CC50 [6] [nM]	IC50 [2, 13] [nM]	Ratio IC50 [8]	Ratio IC50 [10]	Ratio IC50 [11]
COC(=O)[C@H](C)NP(=O)(OC[C@@H]1C=C[C@H](n2cc(C)c(=O)[nH]c2=O)O1)Oc1ccccc1 (stereo partly specified)	270		210		300			1200	930	251000	320			
COC(=O)[C@H](C)NP(=O)(OC[C@@H]1C=C[C@H](n2cc(C)c(=O)[nH]c2=O)O1)Oc1cccc(S(F)(F)(F)(F)F)c1 (stereo partly specified)	36		30	> 100	54	Metabolite_Detected	Metabolite_Detected	1750	1460	52600	335	>10	>10	75
COC(=O)[C@H](C)NP(=O)(OC[C@@H]1C=C[C@H](n2cc(C)c(=O)[nH]c2=O)O1)Oc1ccc(C(F)(F)F)cc1 (stereo partly specified)	47		37	> 100	22			1160	912	42900	75			180
Cc1cn([C@H]2C=C[C@@H](CO)O2)c(=O)[nH]c1=O [STAVUDINE]	450	Not Active	400	> 100	4060			782	695	313000				

Now from value to compound, other results behind:

IC50 [1] [nM]	IC50 [2]	IC50 [3] [nM]	solubility kinetic at 2 h (physchem) [µM]	IC50 [7] [nM]	Drug metabolism [9]	Drug metabolism [12]	Compound	selectivity ratio [4]	selectivity ratio [5]	CC50 [6] [nM]	IC50 [2, 13] [nM]	Ratio IC50 [8]	Ratio IC50 [10]	Ratio IC50 [11]
49	Not Active	41	> 100	39			COC(=O)[C@H](C)NP(=O)(OC[C@@H]1C=C[C@H](n2cc(C)c(=O)[nH]c2=O)O1)Oc1cccc(C(F)(F)F)c1 (stereo partly specified)	1610	1350	66100				
			10 to 30 (≈ 4.8 to 14.4 µg/mL)				COC(=O)C1=C(C)NC(C)=C(C(=O)OCCN(C)Cc2ccccc2)C1c1cccc([N+](=O)[O-])c1 (stereo unspecified) [NICARDIPINE]							
